{
  "source": "paper PMC3536955",
  "about": "(Osteoporosis International, 2012)",
  "assay_type_in_all_cases": "in vivo, postmenopausal Japanese women",
  "key": {"intact PTH": {"test_system": "intact PTH", "experiment": "Serum intact PTH", "conditions": "4 to 15 days; 56.5 μg single s.c.; n = 10", "outline": "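Intact PTH in serum was measured by electrochemiluminescence immunoassay. Postmenopausal women aged 60–79 y were randomised double-blind to placebo or a single s.c. dose, given at 0800 h straight after baseline sampling. Blood was drawn at 15, 30, 45, 60, 90, 120, 180, 240, 360 and 720 min, then mornings of days 2, 4, 6, 8, 11, 13 and 15. Baseline median and follow-up distribution were reported.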"}, "[1]": {"test_system": "Serum cross-linked N-telopeptide of type I collagen (NTX)", "experiment": "Bone resorption marker serum NTX", "conditions": "n = 10", "outline": "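Serum NTX was measured by ELISA (inter-assay CV 6.9–11.1 %), with all of a participant's samples run together. The trial was a placebo-controlled, double-blind, single-centre study in postmenopausal women aged 60–79 y, each given one s.c. injection after 0800 h baseline sampling. Blood was taken at 15–720 min and on mornings of days 2–15. Baseline median and follow-up distribution were tabulated.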"}, "osteocalcin": {"test_system": "osteocalcin", "experiment": "Bone formation marker serum osteocalcin", "conditions": "n = 10", "outline": "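Women aged 60–79 y were randomised double-blind to placebo or one s.c. injection at 0800 h, given after baseline blood. Serum was sampled 15–720 min post-dose, then each morning on days 2, 4, 6, 8, 11, 13 and 15. Osteocalcin was measured by BGP-IRMA (inter-assay CV 4.7–7.6 %), in a single batch per participant. Values were summarised as baseline median and follow-up distribution.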"}, "[2]": {"test_system": "1,25-Dihydroxy vitamin D (1,25(OH)2D)", "experiment": "Serum 1,25", "conditions": "n = 10", "outline": "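Serum 1,25(OH)2D was measured by radio receptor assay (inter-assay CV 11.3–13.2 %), with each participant's samples in a single batch. Women aged 60–79 y received one s.c. injection or placebo at 0800 h after baseline blood, in a double-blind randomised design. Sampling ran from 15–720 min and on mornings of days 2, 4, 6, 8, 11, 13 and 15. Median baseline and follow-up distribution were tabulated.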"}, "P1NP": {"test_system": "P1NP", "experiment": "Bone formation marker serum P1NP", "conditions": "n = 10", "outline": "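Randomised, double-blind, placebo-controlled trial in women aged 60–79 y. A single s.c. dose was given at 0800 h after baseline sampling. Serum was drawn 15–720 min post-dose and on mornings of days 2, 4, 6, 8, 11, 13 and 15. P1NP was measured by radioimmunoassay (inter-assay CV 2.7–5.0 %), with each subject's samples in one batch. Median baseline and follow-up distribution were reported.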"}, "[3]": {"conditions": "4 to 15 days, 28.2 μg single s.c."}, "[4]": {"conditions": "4 to 15 days, 56.5 μg single s.c."}},
  "data": [
    {"smiles": "CC[C@H](C)[C@H](NC(=O)[C@H](CCC(=O)O)NC(=O)[C@H](CO)NC(=O)[C@@H](NC(=O)[C@@H](N)CO)C(C)C)C(=O)N[C@@H](CCC(N)=O)C(=O)N[C@@H](CC(C)C)C(=O)N[C@@H](CCSC)C(=O)N[C@@H](Cc1cnc[nH]1)C(=O)N[C@@H](CC(N)=O)C(=O)N[C@@H](CC(C)C)C(=O)NCC(=O)N[C@@H](CCCCN)C(=O)N[C@@H](Cc1cnc[nH]1)C(=O)N[C@@H](CC(C)C)C(=O)N[C@@H](CC(N)=O)C(=O)N[C@@H](CO)C(=O)N[C@@H](CCSC)C(=O)N[C@@H](CCC(=O)O)C(=O)N[C@@H](CCCN=C(N)N)C(=O)N[C@H](C(=O)N[C@@H](CCC(=O)O)C(=O)N[C@@H](Cc1c[nH]c2ccccc12)C(=O)N[C@@H](CC(C)C)C(=O)N[C@@H](CCCN=C(N)N)C(=O)N[C@@H](CCCCN)C(=O)N[C@@H](CCCCN)C(=O)N[C@@H](CC(C)C)C(=O)N[C@@H](CCC(N)=O)C(=O)N[C@@H](CC(=O)O)C(=O)N[C@H](C(=O)N[C@@H](Cc1cnc[nH]1)C(=O)N[C@@H](CC(N)=O)C(=O)N[C@@H](Cc1ccccc1)C(=O)O)C(C)C)C(C)C", "note": "[teriparatide]", "values": [
      {"measurement": "Intact-PTH, Max", "setting": "intact PTH", "value": 109.0, "unit": "pg/mL"},
      {"measurement": "Intact-PTH, Median", "setting": "intact PTH", "value": 49.0, "unit": "pg/mL"},
      {"measurement": "Intact-PTH, Min", "setting": "intact PTH", "value": 26.0, "unit": "pg/mL"},
      {"measurement": "Serum NTX, Max", "setting": "[1]; 2 to 24 h, 28.2 μg single s.c.", "value": 21.7, "unit": "nM BCE/L"},
      {"measurement": "Serum NTX, Median", "setting": "[1]; 2 to 24 h, 28.2 μg single s.c.", "value": 14.2, "unit": "nM BCE/L"},
      {"measurement": "Serum NTX, Min", "setting": "[1]; 2 to 24 h, 28.2 μg single s.c.", "value": 9.2, "unit": "nM BCE/L"},
      {"measurement": "Serum NTX, Max", "setting": "[1]; 2 to 24 h, 56.5 μg single s.c.", "value": 27.7, "unit": "nM BCE/L"},
      {"measurement": "Serum NTX, Median", "setting": "[1]; 2 to 24 h, 56.5 μg single s.c.", "value": 13.8, "unit": "nM BCE/L"},
      {"measurement": "Serum NTX, Min", "setting": "[1]; 2 to 24 h, 56.5 μg single s.c.", "value": 7.2, "unit": "nM BCE/L"},
      {"measurement": "Serum NTX, Max", "setting": "[1]; [3]", "value": 20.4, "unit": "nM BCE/L"},
      {"measurement": "Serum NTX, Median", "setting": "[1]; [3]", "value": 13.2, "unit": "nM BCE/L"},
      {"measurement": "Serum NTX, Min", "setting": "[1]; [3]", "value": 7.2, "unit": "nM BCE/L"},
      {"measurement": "Serum NTX, Max", "setting": "[1]; [4]", "value": 20.6, "unit": "nM BCE/L"},
      {"measurement": "Serum NTX, Median", "setting": "[1]; [4]", "value": 10.7, "unit": "nM BCE/L"},
      {"measurement": "Serum NTX, Min", "setting": "[1]; [4]", "value": 7.5, "unit": "nM BCE/L"},
      {"measurement": "Serum osteocalcin, Max", "setting": "osteocalcin; 2 to 24 h, 28.2 μg single s.c.", "value": 12.7, "unit": "ng/mL"},
      {"measurement": "Serum osteocalcin, Median", "setting": "osteocalcin; 2 to 24 h, 28.2 μg single s.c.", "value": 7.6, "unit": "ng/mL"},
      {"measurement": "Serum osteocalcin, Min", "setting": "osteocalcin; 2 to 24 h, 28.2 μg single s.c.", "value": 4.6, "unit": "ng/mL"},
      {"measurement": "Serum osteocalcin, Max", "setting": "osteocalcin; 2 to 24 h, 56.5 μg single s.c.", "value": 16.7, "unit": "ng/mL"},
      {"measurement": "Serum osteocalcin, Median", "setting": "osteocalcin; 2 to 24 h, 56.5 μg single s.c.", "value": 7.4, "unit": "ng/mL"},
      {"measurement": "Serum osteocalcin, Min", "setting": "osteocalcin; 2 to 24 h, 56.5 μg single s.c.", "value": 3.2, "unit": "ng/mL"},
      {"measurement": "Serum osteocalcin, Max", "setting": "osteocalcin; [3]", "value": 12.2, "unit": "ng/mL"},
      {"measurement": "Serum osteocalcin, Median", "setting": "osteocalcin; [3]", "value": 8.1, "unit": "ng/mL"},
      {"measurement": "Serum osteocalcin, Min", "setting": "osteocalcin; [3]", "value": 4.6, "unit": "ng/mL"},
      {"measurement": "Serum osteocalcin, Max", "setting": "osteocalcin; [4]", "value": 17.9, "unit": "ng/mL"},
      {"measurement": "Serum osteocalcin, Median", "setting": "osteocalcin; [4]", "value": 7.9, "unit": "ng/mL"},
      {"measurement": "Serum osteocalcin, Min", "setting": "osteocalcin; [4]", "value": 4.3, "unit": "ng/mL"},
      {"measurement": "1,25(OH)2D, Max", "setting": "[2]; 2 to 24 h, 28.2 μg single s.c.", "value": 118.0, "unit": "pg/mL"},
      {"measurement": "1,25(OH)2D, Median", "setting": "[2]; 2 to 24 h, 28.2 μg single s.c.", "value": 67.5, "unit": "pg/mL"},
      {"measurement": "1,25(OH)2D, Min", "setting": "[2]; 2 to 24 h, 28.2 μg single s.c.", "value": 37.0, "unit": "pg/mL"},
      {"measurement": "1,25(OH)2D, Max", "setting": "[2]; 2 to 24 h, 56.5 μg single s.c.", "value": 136.0, "unit": "pg/mL"},
      {"measurement": "1,25(OH)2D, Median", "setting": "[2]; 2 to 24 h, 56.5 μg single s.c.", "value": 70.5, "unit": "pg/mL"},
      {"measurement": "1,25(OH)2D, Min", "setting": "[2]; 2 to 24 h, 56.5 μg single s.c.", "value": 33.0, "unit": "pg/mL"},
      {"measurement": "1,25(OH)2D, Max", "setting": "[2]; [3]", "value": 99.0, "unit": "pg/mL"},
      {"measurement": "1,25(OH)2D, Median", "setting": "[2]; [3]", "value": 56.0, "unit": "pg/mL"},
      {"measurement": "1,25(OH)2D, Min", "setting": "[2]; [3]", "value": 21.0, "unit": "pg/mL"},
      {"measurement": "1,25(OH)2D, Max", "setting": "[2]; [4]", "value": 94.0, "unit": "pg/mL"},
      {"measurement": "1,25(OH)2D, Median", "setting": "[2]; [4]", "value": 54.0, "unit": "pg/mL"},
      {"measurement": "1,25(OH)2D, Min", "setting": "[2]; [4]", "value": 18.0, "unit": "pg/mL"},
      {"measurement": "Serum P1NP, Max", "setting": "P1NP; 2 to 24 h, 28.2 μg single s.c.", "value": 77.4, "unit": "ng/mL"},
      {"measurement": "Serum P1NP, Median", "setting": "P1NP; 2 to 24 h, 28.2 μg single s.c.", "value": 47.4, "unit": "ng/mL"},
      {"measurement": "Serum P1NP, Min", "setting": "P1NP; 2 to 24 h, 28.2 μg single s.c.", "value": 28.0, "unit": "ng/mL"},
      {"measurement": "Serum P1NP, Max", "setting": "P1NP; 2 to 24 h, 56.5 μg single s.c.", "value": 101.0, "unit": "ng/mL"},
      {"measurement": "Serum P1NP, Median", "setting": "P1NP; 2 to 24 h, 56.5 μg single s.c.", "value": 49.1, "unit": "ng/mL"},
      {"measurement": "Serum P1NP, Min", "setting": "P1NP; 2 to 24 h, 56.5 μg single s.c.", "value": 13.0, "unit": "ng/mL"},
      {"measurement": "Serum P1NP, Max", "setting": "P1NP; [3]", "value": 80.2, "unit": "ng/mL"},
      {"measurement": "Serum P1NP, Median", "setting": "P1NP; [3]", "value": 53.5, "unit": "ng/mL"},
      {"measurement": "Serum P1NP, Min", "setting": "P1NP; [3]", "value": 30.7, "unit": "ng/mL"},
      {"measurement": "Serum P1NP, Max", "setting": "P1NP; [4]", "value": 118.0, "unit": "ng/mL"},
      {"measurement": "Serum P1NP, Median", "setting": "P1NP; [4]", "value": 56.9, "unit": "ng/mL"},
      {"measurement": "Serum P1NP, Min", "setting": "P1NP; [4]", "value": 18.3, "unit": "ng/mL"}
    ]}
  ]
}
